Test results: ChEMBL document CHEMBL3085751, “Synthesis of some new pyrazole-based 1,3-thiazoles and 1,3,4-thiadiazoles as anticancer agents” (Eur J Med Chem, 2013)

Columns and labels:
Assay type in all cases: functional, cell-based
[1] = system: HepG2; experiment: Cytotoxicity against human HepG2 cells after 72 hrs by SRB assay; conditions: HepG2, 72 h
Procedure, shortened: (§1)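 Cells kept as monolayers at 37 °C in 5% CO2 with 10% heat-inactivated FBS; A549 was grown in DMEM, HepG2 and MCF-7 in RPMI. Trypsinized cells were seeded at 1000-2000/well, left 24 h, then exposed 72 h to a range of concentrations. Cells were fixed with 10% TCA (1 h, 4 °C) and stained with 0.4% SRB in 1% acetic acid for 10 min. Dye was dissolved in Tris-HCl, OD read at 564 nm, and IC50 taken from %-viability dose-response curves.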

[2] = system: A549; experiment: Cytotoxicity against human A549 cells after 72 hrs by SRB assay; conditions: A549, 72 h; procedure, shortened: as §1
[3] = system: MCF7; experiment: Cytotoxicity against human MCF7 cells after 72 hrs by SRB assay; conditions: MCF7, 72 h; procedure, shortened: as §1

Cc1c(-c2csc(NC(=S)Nc3ccccc3)n2)c(=O)n(-c2ccccc2)n1C
IC50 [1]: 8.35 µM
IC50 [2]: 7.74 µM
IC50 [3]: 10.1 µM

Cc1c(-c2csc(/N=c3\sc(-c4ccccc4)nn3-c3ccccc3)n2)c(=O)n(-c2ccccc2)n1C
IC50 [1]: > 100 µM
IC50 [2]: > 100 µM
IC50 [3]: > 100 µM

CC(=O)c1nn(-c2ccccc2)/c(=N/c2nc(-c3c(C)n(C)n(-c4ccccc4)c3=O)cs2)s1
IC50 [1]: 67.1 µM
IC50 [2]: > 100 µM
IC50 [3]: > 100 µM

CC(=O)c1nn(-c2ccc(Cl)cc2)/c(=N/c2nc(-c3c(C)n(C)n(-c4ccccc4)c3=O)cs2)s1
IC50 [1]: > 100 µM
IC50 [2]: > 100 µM
IC50 [3]: > 100 µM

CC(=O)c1nn(-c2ccc(C)cc2)/c(=N/c2nc(-c3c(C)n(C)n(-c4ccccc4)c3=O)cs2)s1
IC50 [1]: 31.7 µM
IC50 [2]: 20.7 µM
IC50 [3]: 56.8 µM

COc1ccc(-n2nc(C(C)=O)s/c2=N\c2nc(-c3c(C)n(C)n(-c4ccccc4)c3=O)cs2)cc1
IC50 [1]: 41.2 µM
IC50 [2]: 26.5 µM
IC50 [3]: 64.5 µM

CC(=O)c1nn(-c2ccc([N+](=O)[O-])cc2)/c(=N/c2nc(-c3c(C)n(C)n(-c4ccccc4)c3=O)cs2)s1
IC50 [1]: > 100 µM
IC50 [2]: > 100 µM
IC50 [3]: > 100 µM

CCOC(=O)c1nn(-c2ccccc2)/c(=N/c2nc(-c3c(C)n(C)n(-c4ccccc4)c3=O)cs2)s1
IC50 [1]: > 100 µM
IC50 [2]: > 100 µM
IC50 [3]: > 100 µM

CCOC(=O)c1nn(-c2ccc(Cl)cc2)/c(=N/c2nc(-c3c(C)n(C)n(-c4ccccc4)c3=O)cs2)s1
IC50 [1]: > 100 µM
IC50 [2]: > 100 µM
IC50 [3]: > 100 µM

CCOC(=O)c1nn(-c2ccc(C)cc2)/c(=N/c2nc(-c3c(C)n(C)n(-c4ccccc4)c3=O)cs2)s1
IC50 [1]: > 100 µM
IC50 [2]: > 100 µM
IC50 [3]: > 100 µM

CCOC(=O)c1nn(-c2ccc(OC)cc2)/c(=N/c2nc(-c3c(C)n(C)n(-c4ccccc4)c3=O)cs2)s1
IC50 [1]: 12.9 µM
IC50 [2]: 13.1 µM
IC50 [3]: 15.9 µM

CCOC(=O)c1nn(-c2ccc([N+](=O)[O-])cc2)/c(=N/c2nc(-c3c(C)n(C)n(-c4ccccc4)c3=O)cs2)s1
IC50 [1]: 8.11 µM
IC50 [2]: 8.68 µM
IC50 [3]: 10 µM

Cc1c(-c2csc(/N=C3\SCC(=O)N3c3ccccc3)n2)c(=O)n(-c2ccccc2)n1C
IC50 [1]: 70.5 µM
IC50 [2]: > 100 µM
IC50 [3]: > 100 µM

Cc1c(-c2csc(/N=C3\S/C(=C\c4ccccc4)C(=O)N3c3ccccc3)n2)c(=O)n(-c2ccccc2)n1C
IC50 [1]: 63.4 µM
IC50 [2]: > 100 µM
IC50 [3]: > 100 µM

Cc1c(-c2csc(/N=C3\S/C(=C\c4ccc(Cl)cc4)C(=O)N3c3ccccc3)n2)c(=O)n(-c2ccccc2)n1C
IC50 [1]: > 100 µM
IC50 [2]: > 100 µM
IC50 [3]: > 100 µM

Cc1c(-c2csc(/N=C3\S/C(=C\c4ccc(N(C)C)cc4)C(=O)N3c3ccccc3)n2)c(=O)n(-c2ccccc2)n1C
IC50 [1]: > 100 µM
IC50 [2]: > 100 µM
IC50 [3]: > 100 µM

COc1ccc(/C=C2\S/C(=N\c3nc(-c4c(C)n(C)n(-c5ccccc5)c4=O)cs3)N(c3ccccc3)C2=O)cc1
IC50 [1]: 13.2 µM
IC50 [2]: 9.1 µM
IC50 [3]: 26.1 µM

Cc1ccc(/C=C2\S/C(=N\c3nc(-c4c(C)n(C)n(-c5ccccc5)c4=O)cs3)N(c3ccccc3)C2=O)cc1
IC50 [1]: > 100 µM
IC50 [2]: > 100 µM
IC50 [3]: > 100 µM

Cc1c(-c2csc(/N=C3\S/C(=C\c4ccco4)C(=O)N3c3ccccc3)n2)c(=O)n(-c2ccccc2)n1C
IC50 [1]: 16.6 µM
IC50 [2]: 13.7 µM
IC50 [3]: 22.4 µM

COc1cccc2c1C(=O)c1c(O)c3c(c(O)c1C2=O)C[C@@](O)(C(=O)CO)C[C@@H]3O[C@H]1C[C@H](N)[C@H](O)[C@H](C)O1 [DOXORUBICIN]
IC50 [1]: 0.877 µM
IC50 [2]: 0.411 µM
